Experimental data from different studies.
Target: Tyrosine-protein kinase receptor TYRO3 (TYRO3, Homo sapiens, UniProt Q06418)
Sequence (Q06418 41-890, as in one of the studies): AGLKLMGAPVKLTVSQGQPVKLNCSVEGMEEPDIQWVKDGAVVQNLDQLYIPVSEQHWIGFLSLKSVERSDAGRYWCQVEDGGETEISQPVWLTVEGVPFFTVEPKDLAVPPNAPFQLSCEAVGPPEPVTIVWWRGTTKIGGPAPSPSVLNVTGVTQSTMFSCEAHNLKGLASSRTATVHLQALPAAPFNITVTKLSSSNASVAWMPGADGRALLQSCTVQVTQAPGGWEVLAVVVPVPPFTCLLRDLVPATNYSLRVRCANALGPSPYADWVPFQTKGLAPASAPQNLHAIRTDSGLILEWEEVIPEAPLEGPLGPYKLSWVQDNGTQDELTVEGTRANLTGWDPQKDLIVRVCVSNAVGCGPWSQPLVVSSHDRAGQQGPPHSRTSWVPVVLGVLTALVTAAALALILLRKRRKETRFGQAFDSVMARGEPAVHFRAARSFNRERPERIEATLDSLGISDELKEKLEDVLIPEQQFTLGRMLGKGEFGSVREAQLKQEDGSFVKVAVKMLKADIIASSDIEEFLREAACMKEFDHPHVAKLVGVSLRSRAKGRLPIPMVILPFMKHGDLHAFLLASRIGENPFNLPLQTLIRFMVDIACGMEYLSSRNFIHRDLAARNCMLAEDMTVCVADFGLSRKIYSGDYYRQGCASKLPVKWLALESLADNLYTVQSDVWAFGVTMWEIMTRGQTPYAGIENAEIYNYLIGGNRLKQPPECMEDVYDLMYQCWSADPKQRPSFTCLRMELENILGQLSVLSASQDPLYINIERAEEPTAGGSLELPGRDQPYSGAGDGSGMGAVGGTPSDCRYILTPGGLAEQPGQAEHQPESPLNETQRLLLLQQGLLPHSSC

C=CC(=O)N1CCC(C(=O)NCC(=O)N2CCN(c3nc(-c4cnc(N)nc4C(F)F)nc(N4CCOCC4)n3)CC2)CC1  remaining binding (binding; competition with immobilised ligand; 1 µM): 100%
COc1cnc(Nc2cccc(S(N)(=O)=O)c2)nc1N1CCN(c2ccccc2)CC1  remaining binding (binding; competition with immobilised ligand; 1 µM): 72%
C[C@H](c1ccc(F)cc1)N(Cc1cccc(C(=O)O)c1)C(=O)c1cnc2ccccc2c1  remaining binding (cell-free assay; competition with immobilised ligand; 1 µM): 100%
Nc1ncc2c(n1)-c1c([nH]c3ccc(C#CC4CC4)cc13)CCCC2  remaining binding (binding; competition with immobilised ligand; 1 µM): 100%
O=C(NCCCN1CCOCC1)c1ccc(Nc2ncc(Cl)c(-c3ccc(Cl)s3)n2)cc1  remaining binding (binding; competition with immobilised ligand; 1 µM): 94%
CN(CCCC(F)(F)F)c1nccc(-c2cnn3ncccc23)n1  remaining binding (binding; 1 µM): 93%
C[C@@H](c1cccc(C#N)c1)n1cc(Cl)cc(C(N)=O)c1=N  remaining binding (cell-free assay; competition with immobilised ligand; 1 µM): 68%
C[C@@H]1CCN(c2nccc(-c3cnn4ncccc34)n2)C1  remaining binding (binding; 1 µM): 100%
COc1ccc2c(c1)O[C@@H](c1ccc(OC)c(OC)c1)C[C@H]2NC(=O)C1(c2ccc3c(c2)OC(F)(F)O3)CC1  remaining binding (cell-free assay; competition with immobilised ligand; 1 µM): 97%
O=C(NCC1CCOCC1)c1n[nH]cc1NC(=O)c1c(F)cccc1F  remaining binding (binding; competition with immobilised ligand; 1 µM): 99%
CNC(=O)[C@@H]1CC[C@@H](n2c(-c3ccc4cnccc4c3)nc3ccc(C(=O)NCc4cccc(C(N)=O)c4)cc32)C1  remaining binding (binding; competition with immobilised ligand; 1 µM): 100%
CCC(=N\O)/C(C)=C/c1ccc(F)cc1  remaining binding (cell-free assay; competition with immobilised ligand; 1 µM): 100%
N[C@@H]1CCN(c2nccc(-c3cnn4ncccc34)n2)C1  remaining binding (binding; 1 µM): 100%
NS(=O)(=O)c1cc(NC(=O)C2(c3ccccc3Cl)CC2)ccc1Oc1cccc(Cl)c1  remaining binding (cell-free assay; competition with immobilised ligand; 1 µM): 100%
O=C(c1ccc(Nc2nccc(-c3cc4ccccc4s3)n2)cc1)N1CCC(N2CCCC2)CC1  remaining binding (binding; competition with immobilised ligand; 1 µM): 95%
CN(C)c1ncc(F)c(-c2cnn3ncccc23)n1  remaining binding (binding; 1 µM): 75%
COc1ncc2cc3ccccc3nc2c1C#N  remaining binding (cell-free assay; competition with immobilised ligand; 5 µM): 96%
O=c1nc(-c2ccccn2)sc2ccccc12  remaining binding (cell-free assay; competition with immobilised ligand; 1 µM): 80%
CN(C)c1nccc(-c2cnc3ncccn23)n1  remaining binding (binding; 1 µM): 100%
O=C(c1ccc(Nc2ncc(Cl)c(-c3cc4ccccc4s3)n2)cc1)N1CCC(N2CCCC2)CC1  remaining binding (binding; competition with immobilised ligand; 1 µM): 44%
Nc1c(C(=O)NCc2ccc(C(=O)NCCCC3CCCCC3)cc2)cnn1-c1ccccc1  remaining binding (cell-free assay; competition with immobilised ligand; 0.1 µM): 100%
CN(c1nccc(-c2cnn3ncccc23)n1)C1CC1  remaining binding (binding; 1 µM): 83%
